According to article PMC4651454 (Journal of virology & antiviral research, 2014):

Assays:
JC1-Luc2a (infection) = experiment: JC1-Luc2a infectious virus luciferase assay; format: cell-based; details: Hepatitis C virus
HCV core protein = HCV core protein immunoblot in JC1-Luc2a electroporated Huh7.5.1 cells; format: cell-based, hepatitis C virus; details: 10 μM 1,25(OH)2D3, 10 IU/mL IFN-α, 72 hours, compared to untreated cells
How it was run: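 Huh7.5.1 cells electroporated with JC1-Luc2a were incubated for 72 h without drug, with 10 µM 1,25(OH)2D3, with 10 IU/mL IFN-α, or with both. Confluent plates were trypsinized, counted and lysed in equal RIPA volumes. Each condition was run in triplicate. Lysates were run on 12% Bis-Tris SDS-PAGE and transferred to nitrocellulose. Core (anti-core, epitope aa 7-50) and β-actin were detected with goat anti-mouse IgG, and band density was quantified.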

[1] = system: HCV infected Huh7.5.1 cells; experiment: RT-qPCR of selected genes in HCV infected cells; format: cell-based, human; details: 10 μM, over IFN-α treated cells (p=0.032)
How it was run: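 HCV-infected Huh7.5.1 cells were prepared as for the microarray and treated for 6 or 72 h with 1,25(OH)2D3 (4 or 10 µM) and IFN-α (1 or 10 IU/mL), alone or combined. Cultures were run in triplicate. RNA was reverse-transcribed and measured by TaqMan RT-qPCR in duplicate reactions, normalized to GAPDH. Fold change versus untreated infected culture was calculated by 2^-ΔΔCt. Means with 1 standard deviation were compared by Student t-test.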

Huh7.5.1 cells [2] = experiment: Microarray gene expression; format: cell-based, human
How it was run: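 Huh7.5.1 cells were JC1-Luc2a-transfected or mock-transfected, cultured 4 days, then plated. 1,25(OH)2D3 was added at staggered times to give 6, 12, 24, 72 or 120 h exposures, with RNA harvested at 120 h (day 9). Biotinylated cRNA (250 ng total RNA input; 750 ng hybridized) was run on HumanHT-12 v4 chips, 18-20 h at 58°C, with Cy3 detection. Data were LOESS-normalized and compared against uninfected untreated cells.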

[3] = system: JC1-Luc2a (electroporation); experiment: JC1-Luc2a transfected; format: cell-based; details: Hepatitis C virus
Huh7.5.1 cells [4] = experiment: in vitro; format: cell-based; details: human, 120 h
in vitro = format: cell-based; details: human, CC50 μM (±S.D)
[5] = system: BM4-5 FEO (genotype 1b) replicon; experiment: Synergy of 1,25; format: cell-based, hepatitis C virus
HCV = details: ref 23 (Matsumura et al.); cited from earlier work
[6] = system: full-length genotype 1b replicon; details: ref 20 (Yano et al.); cited from earlier work
HCV genotype 1 patients = details: supplemented group, HCV genotype 1, PEG-IFN/RBV; controls 42%, P<0.001; cited from earlier work

| Compound | EC50 (JC1-Luc2a (infection); 72 h) | EC50 (JC1-Luc2a (infection); 120 h) | HCV core protein expression by immunoblot (HCV core protein) | EC50 ([3]; 72 h) | EC50 ([3]; 120 h) | CC50 (Huh7.5.1 cells [4]) | CC50 at 72 h (in vitro) | further results |
| --- | --- | --- | --- | --- | --- | --- | --- | --- |
| C=C1/C(=C\C=C2/CCC[C@]3(C)[C@@H]([C@H](C)CCCC(C)(C)O)CC[C@@H]23)C[C@@H](O)C[C@@H]1O [1,25(OH)2D3, 1,25-dihydroxyvitamin D3] | 1.19 µM | 1.07 µM | Mild reduction | 2.92 µM | 2.95 µM | 22.8 µM | 17.3 µM | HIF1a mRNA expression, RT-qPCR [1]: up-regulation; HIF1a expression (Huh7.5.1 cells [2]; HCV naïve cells): strongly up regulated; GPR37 expression (Huh7.5.1 cells [2]; progressive in vitro exposure): markedly up regulated; CCL20 gene expression (Huh7.5.1 cells [2]; shortly after treatment): higher gene expression; SLC30A10 expression (Huh7.5.1 cells [2]; uninfected and infected cells): increased; EC50 ([5]; Hepatitis C virus, GETYPE1B, BM4-5, read-out: EC50 (used for synergy dosing)): 1000 nM |
| C=C1CC[C@H](O)C/C1=C/C=C1\CCC[C@]2(C)[C@@H]([C@H](C)CCCC(C)(C)O)CC[C@@H]12 [25(OH) D3] |  |  |  |  |  |  |  | Inhibition of HCV in culture (in words) (HCV): inhibited HCV in culture |
| C=C1CC[C@H](O)C/C1=C/C=C1\CCC[C@]2(C)[C@@H]([C@H](C)/C=C/[C@H](C)C(C)C)CC[C@@H]12 [Vitamin D2] | 5.72 µM | 4.41 µM |  | 18.6 µM | 21.4 µM | 41.9 µM | 53.9 µM | EC50, inhibition of HCV RNA replication [6]: 1600 ng/mL |
| C=C1CC[C@H](O)C/C1=C/C=C1\CCC[C@]2(C)[C@@H]([C@H](C)CCCC(C)C)CC[C@@H]12 [Vitamin D3] | 3.44 µM | 2.78 µM |  | 13 µM | 12.6 µM | 54.9 µM | 50.3 µM |  |
| C=C1CC[C@H](O)C/C1=C/C=C1\CCC[C@]2(C)[C@@H]([C@H](C)/C=C/[C@H](C)C(C)C)CC[C@@H]12 [vitamin D] |  |  |  |  |  |  |  | SVR rate (HCV genotype 1 patients): 86% |
| IFN-α |  |  | Mild reduction |  |  |  |  | EC50 (used for synergy dosing) ([5]; BM4-5 FEO genotype 1b replicon): 1 IU/mL |
